1 compound from ChEMBL document CHEMBL3352559, “Synthesis and pharmacological investigation of aralkyl diamine derivatives as potential triple reuptake inhibitors” (Eur J Med Chem, 2014) can be followed below.

The species named for data set [1] is Homo sapiens. The data set is described as follows: Inhibition of SKca channel (unknown origin) at 10 uM by [125I]apamin binding assay relative to control. The essentials:
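Outsourced CNS receptor panel (55 binding assays); compound tested at 10 μM in primary radioligand binding; specific binding inhibition expressed relative to control, with >50% inhibition taken as a significant effect.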

Data set [2] can be described thus: Drug uptake in Sprague-Dawley rat brain at 0.5 mg/kg ip after 0.50 hrs.
The nature of data set [3]: Drug uptake in Sprague-Dawley rat plasma at 0.5 mg/kg iv after 1 hrs. Type of data set: ADME, organism-based. Further details: dose 0.5 mg/kg, route intravenous. The essentials:
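Male SD rats, fasted overnight until 6 h post-dose; single 0.5 mg/kg femoral-vein injection; blood drawn into heparin at 5, 15, 30 min, 1, 2 and 4 h; plasma stored at -40 °C; drug levels by LC/MS/MS; noncompartmental parameters.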

For data set [4], the species on record is Homo sapiens. The data set is described as follows: Inhibition of Kv channel (unknown origin) at 10 uM by [125I]alpha-dendrotoxin binding assay relative to control. The essentials: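 Radioligand binding was run at a contract laboratory as part of a 55-target CNS receptor panel. Test concentration was 10 μM. Inhibition of specific binding was expressed relative to control, and inhibition greater than 50% was taken as significant.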

Data set [5] has as its target Sodium-dependent noradrenaline transporter (Homo sapiens, UniProt P23975). To be noted: 10 uM.
The next data set has as its system Salmonella typhimurium. The data set is described as follows: Mutagenic activity in Salmonella typhimurium TA100 assessed as number of reversion mutation at 3 ug/plate. The class given is toxicity, organism-based. To be noted: salmonella enterica subsp. enterica serovar typhimurium. The procedure, abridged: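 Ames reversion test in Salmonella typhimurium TA98 and TA100, with and without rat liver S9 metabolic activation. Compound was dissolved in DMSO and added at 3–5000 μg/plate. Each dose, vehicle and positive control was plated in triplicate, and revertant colonies were counted.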

Data set [6] has as its target Cannabinoid receptor 1 (Homo sapiens) (UniProt P21554). Kind of data set: Displacement of [3H]-CP55940 from human CB1 receptor at 10 uM relative to control. The essentials:
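Outsourced CNS panel of 55 receptor binding assays run by Cerep. Compound tested at 10 μM, the default primary-binding concentration, with inhibition expressed relative to control. Inhibition above 50% taken as a significant effect.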

Each structure is given as a SMILES string.

Chain of Cannabinoid receptor 1 (Homo sapiens) (P21554 whole entry): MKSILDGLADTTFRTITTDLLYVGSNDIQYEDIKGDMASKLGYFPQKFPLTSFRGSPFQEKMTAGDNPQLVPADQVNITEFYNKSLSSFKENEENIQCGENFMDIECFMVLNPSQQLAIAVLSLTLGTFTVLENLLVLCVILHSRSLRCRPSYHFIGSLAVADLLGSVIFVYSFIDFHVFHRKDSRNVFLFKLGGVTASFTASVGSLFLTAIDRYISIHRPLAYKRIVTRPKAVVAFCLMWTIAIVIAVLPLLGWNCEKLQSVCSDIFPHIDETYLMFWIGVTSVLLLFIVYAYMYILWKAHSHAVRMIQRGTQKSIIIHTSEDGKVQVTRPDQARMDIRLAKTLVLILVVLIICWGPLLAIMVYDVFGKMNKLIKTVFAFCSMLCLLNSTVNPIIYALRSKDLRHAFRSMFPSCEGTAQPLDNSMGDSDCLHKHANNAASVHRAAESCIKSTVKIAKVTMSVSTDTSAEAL
Chain of Sodium-dependent noradrenaline transporter (P23975 whole entry): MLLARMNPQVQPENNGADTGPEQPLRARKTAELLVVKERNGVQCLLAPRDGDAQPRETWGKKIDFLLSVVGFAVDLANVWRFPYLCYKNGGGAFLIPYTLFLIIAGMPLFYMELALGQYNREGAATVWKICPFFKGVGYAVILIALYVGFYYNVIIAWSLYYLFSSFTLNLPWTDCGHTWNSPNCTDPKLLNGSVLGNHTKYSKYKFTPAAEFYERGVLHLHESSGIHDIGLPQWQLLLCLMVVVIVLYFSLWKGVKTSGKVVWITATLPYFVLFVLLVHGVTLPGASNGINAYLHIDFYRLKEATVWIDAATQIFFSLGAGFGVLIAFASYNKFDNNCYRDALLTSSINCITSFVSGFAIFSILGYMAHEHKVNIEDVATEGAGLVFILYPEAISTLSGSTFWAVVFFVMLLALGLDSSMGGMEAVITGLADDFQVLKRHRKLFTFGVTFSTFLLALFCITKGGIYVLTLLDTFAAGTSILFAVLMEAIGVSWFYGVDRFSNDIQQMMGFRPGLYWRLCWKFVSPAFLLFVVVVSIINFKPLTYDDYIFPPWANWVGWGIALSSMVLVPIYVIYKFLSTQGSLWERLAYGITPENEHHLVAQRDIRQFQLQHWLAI

Take `CN(C)CCC(c1ccc(Cl)c(Cl)c1)N1CCOCC1` (configuration not stated): the inhibition was -3.8% in the data set listed under Homo sapiens [1], -3.6% in the data set filed under Homo sapiens [4], 96.7% in data set [5] and -6.2% in data set [6]. Moreover, the concentration at 0.5 h in data set [2] turned out to be 549 ng/mL. In data set [3], this compound registered a concentration at 1 h of 33.5 ng/mL. The Activity with Salmonella typhimurium was 87.
